# Screens deposited in PubChem by Broad Institute.
# This is a sample that favours compounds with a hit; in the whole collection about 2.3% have one here.
# PDI inh: inhibitors of human protein disulfide isomerase | 350,000 compounds, 0.052% hits | PDI insulin aggregation turbidity, A650, 90 min | inhibition, % at 10 µM;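 active = mean inhibition across replicates of 30% or more, whatever share of single replicates reach that level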
# Target sequence (P07237 whole entry, looked up): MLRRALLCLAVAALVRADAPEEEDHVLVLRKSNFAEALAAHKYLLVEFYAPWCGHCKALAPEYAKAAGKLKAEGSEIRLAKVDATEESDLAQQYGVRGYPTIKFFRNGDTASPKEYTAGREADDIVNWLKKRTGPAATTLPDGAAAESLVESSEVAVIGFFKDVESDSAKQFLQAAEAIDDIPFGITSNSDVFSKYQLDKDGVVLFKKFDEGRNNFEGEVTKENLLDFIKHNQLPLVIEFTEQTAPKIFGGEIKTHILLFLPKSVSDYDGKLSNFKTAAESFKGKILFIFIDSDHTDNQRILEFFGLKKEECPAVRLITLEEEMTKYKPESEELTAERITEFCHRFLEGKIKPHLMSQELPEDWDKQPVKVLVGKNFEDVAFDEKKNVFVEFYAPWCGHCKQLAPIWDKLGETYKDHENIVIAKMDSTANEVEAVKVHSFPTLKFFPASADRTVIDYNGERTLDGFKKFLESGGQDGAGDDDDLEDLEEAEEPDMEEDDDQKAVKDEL
# DENV2 CPE: inhibitors of DENV2 cytopathic effect | DENV2-infected cells, cytopathic effect rescue, plate reader | 350,000 compounds, 1.7% hits | CPE inhibition, % at 9.99 µM; in the data active = CPE inhibition above about 20%, passing the limit was not always enough; tested in BHK-21 cells;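 note: 0% = median of neutral control wells and 100% = median of positive control wells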
# ERp5 inh: blocks human ERp5 reductase activity on insulin. Q15084. ERp5 insulin aggregation, absorbance 650 nm, 90 min. inhibition, % at 9.99 µM. 350,000 compounds, 0.05% hits;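 active = mean replicate inhibition above about 25%, with every replicate also reaching it, limit read from the data, passing the limit was not always enough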
# F508del corr: CFTR F508del correction in bronchial cells; 350,000 compounds, 0.36% hits; CFBE cells, YFP halide quenching; stimulated with forskolin plus potentiator P3; % fluorescence drop versus neutral controls; activity (quench increase), % at 7.58 µM;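 active = mean added fluorescence quench of at least 8% versus neutral control, with both replicates also reaching 8%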;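 note: cells transiently co-express mutant CFTR-F508del with the halide-sensitive YFP; corrector assay measuring rescue of mutant channel to the surface after 24 h compound exposure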
# Cneo AK release: Cryptococcus neoformans lysis via adenylate kinase release; C. neoformans lysis, adenylate kinase release luminescence, 4 h; normalised: neutral wells 0, clomiphene wells 100; 360,000 compounds, 0.2% hits; lysis activity, % at 15 µM;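 active = mean lysis activity across replicates of at least 80%, whatever share of replicates individually reach that level; inactive = mean lysis activity below 80%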
#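 Material: C. neoformans cells | Amount: Yeast cell density of 5 × 10^6 cells/mL | Medium: Fresh YPD growth medium | Dosing: Single dose | Times: Static 4 h at 37 °C with compound, 1 h detection | Detection: AK luminescence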
# C2C12 statin: suppressors of simvastatin-induced myotoxicity in C2C12 myotubes | ATP luminescence, 48 h; scaled: DMSO 0, geranylgeraniol control 100 | rescue of ATP level, % at 7.49 µM | 330,000 compounds, 0.78% hits | AID 602340;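 active = mean ATP rescue above about 67%, or every replicate alone reaching that limit, limit read from the data, passing the limit was not always enough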;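 note: myotubes were challenged with 10 µM simvastatin during compound exposure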
# Starred values were filed as active, the others as inactive; u = inconclusive; x = not tested or not shown; ! = not confirmed by another sample.
SMILES,PDI inh,DENV2 CPE,ERp5 inh,F508del corr,Cneo AK release,C2C12 statin
COCCNC(=O)C1(C)CCN(C(=O)Cc2ccc(OC)c(OC)c2)C1 (stereo not given),-3,22*,4,-3,0,-5
O=C1NCCc2c1[nH]c1ccc([N+](=O)[O-])cc21,-1,-9,-3,11*,x,x
CCOc1ccc(S(=O)(=O)NCC(=O)N(C)Cc2cccnc2)cc1,-7,x,x,x,0,109*
N#C[C@@H]1[C@H](c2ccc(C#CC3CCCC3)cc2)[C@@H](CO)N1S(=O)(=O)c1ccccc1,x,50*,2,-2,8,9
O=C(NCC[C@@H]1CC[C@H](NC(=O)C2CCOCC2)[C@H](CO)O1)Nc1ccc(Cl)cc1,x,-10,7,-2,-2,-1
C[C@@H]1CCCCO[C@H](CN(C)S(=O)(=O)c2ccc(Cl)cc2)[C@H](C)CN([C@H](C)CO)C(=O)c2cc(NC(=O)c3ccncc3)ccc2O1,x,13,-8,-4,0,x
Cc1cc(NCc2ccccn2)n2nc(C)c(-c3ccccc3)c2n1,0,-13,2,12*,x,x
O=C(NCc1nc2ccccc2[nH]1)C1=C[C@H](c2ccc(C(F)(F)F)cc2)C[C@H](OCCCCO)O1,1,21*,1,-2,-2,1
C[C@@H]1CN([C@H](C)CO)C(=O)c2cc(NC(=O)C3CCCCC3)ccc2O[C@@H](C)CCCCO[C@@H]1CN(C)C(=O)c1ccccc1,x,20,1,-1,-1,-21
CN1CCN(S(=O)(=O)c2cccs2)CC1,11,34*,3,1,x,x
Cc1noc(C)c1NC(=O)N(C)C[C@@H]1Oc2ncc(C#CCN(C)C)cc2C(=O)N([C@H](C)CO)C[C@@H]1C,x,-5,0,-1,-1,-12
C[C@@H]1CCCCO[C@@H](CN(C)C(=O)c2ccccc2)[C@H](C)CN([C@@H](C)CO)C(=O)c2cc(NC(=O)C3CCCCC3)ccc2O1,x,71*,4,0,0,8
NCc1c(O)ccc2ccccc12,x,5,-2,0,x,x
CCN=C1NC(c2ccccc2C(F)(F)F)C(C(=O)OC)=C(C)N1C (stereo not given),x,21*,-1,0,x,x
C=CCC[C@H](Cc1ccc(F)cc1)C(=O)OC[C@@H](Cc1c[nH]c2ccccc12)NC(=O)[C@@H](CC=C)CC(=O)N(CCO)Cc1ccccc1,-3,21*,1,-1,0,-4
COc1cccc(-c2ccc([C@H]3[C@H]4CN(CC5CCOCC5)CCCCN4[C@H]3CO)cc2)c1,x,-6,-1,-2,-1,x
CCNC(=O)C[C@H]1CC[C@H]2[C@@H](COc3ccc(NC(=O)c4ccc(F)cc4)cc3C(=O)N2C)O1,x,13,-3,3,8,-6
N#CCCN(C(=O)COC(=O)c1ccc(S(=O)(=O)N2CCOCC2)cc1)c1ccccc1,-2,2,-1,-2,1,4
Cc1ccccc1OCc1nc2ccccc2c(=O)n1/N=C/c1c[nH]c2ccccc12,-12,-13,3,4,0,x
C[C@H]1CN([C@@H](C)CO)C(=O)Cc2cc(NS(=O)(=O)c3ccc(Cl)cc3)ccc2O[C@H]1CN(C)C(=O)Nc1cccc2ccccc12,x,3,-6,-1,-4,14
CC(C)C[C@@H](CN1CCC[C@@H]1CN1C(=S)NC[C@@H]1Cc1ccc(O)cc1)N1C[C@H](Cc2ccc(O)cc2)N(CC2CCCCC2)C1=S,x,28*,-3,3,4,-9
C[C@H]1CCCCO[C@@H](CN(C)S(=O)(=O)c2cn(C)cn2)[C@@H](C)CN([C@@H](C)CO)C(=O)c2cc(NC(=O)Nc3ccc(C(F)(F)F)cc3)ccc2O1,x,2,x,-2,5,32
CC(C)NC(=O)N(C)C[C@@H]1Oc2c(NC(=O)c3cnccn3)cccc2C(=O)N([C@@H](C)CO)C[C@H]1C,x,-3,-3,-1,3,1
O=C(NCc1ccccc1)[C@H]1[C@H](CO)[C@H]2Cn3c(cccc3=O)[C@@H]1N2,x,4,3,0,1,-1
CN1CCN(C(=O)C[C@@H]2C[C@@H]3c4cc(NC(=O)Nc5ccc(F)cc5)ccc4O[C@@H]3[C@@H](CO)O2)CC1,x,3,5,2,11,10
SMILES,PDI inh,DENV2 CPE,ERp5 inh,F508del corr,Cneo AK release,C2C12 statin
C[C@H](CO)N1C[C@H](C)[C@@H](CN(C)Cc2ccc(C(=O)Nc3ccccc3N)cc2)Oc2ccc(NC(=O)Nc3ccc(C(F)(F)F)cc3)cc2C1=O,x,-3,0,-1,0,82*
C[C@@H]1CN([C@@H](C)CO)C(=O)c2cc(NS(=O)(=O)c3cn(C)cn3)ccc2O[C@H]1CN(C)C(=O)NC1CCCCC1,x,45*,8,1,-2,10
O=C(C[C@@H]1CC[C@H]2[C@@H](COC[C@@H](O)CN2Cc2ccc(Cl)cc2)O1)NCc1cccc(F)c1,x,1,3,-2,104*,35
Cc1noc(C)c1S(=O)(=O)Nc1ccc2c(c1)C(=O)N([C@H](C)CO)C[C@H](C)[C@@H](CN(C)Cc1ccc(C(=O)O)cc1)OCCCC[C@H](C)O2,x,-3,-1,1,1,x
Cc1ccc(S(=O)(=O)Nc2ccc3c(c2)C(=O)N([C@@H](C)CO)C[C@H](C)[C@@H](CN(C)C(=O)NC(C)C)OCCCC[C@@H](C)O3)cc1,x,22*,-1,0,x,x
NC(=O)CSc1nc(-c2ccccc2)nc2c1CCCC2,6,x,-8,-3,x,x
Fc1ccc(C2=Nn3c(nnc3-c3n[nH]c4c3CCC4)SC2)cc1,2,x,x,x,-1,114*
COc1ccc(C(C)NC(=O)c2ccc(Br)cc2)cc1OC (stereo not given),6,-14,-1,0,-2,x
C[C@H]1CN([C@@H](C)CO)S(=O)(=O)c2ccc(C#Cc3ccc(F)cc3)cc2O[C@@H]1CN(C)C(=O)NC1CCCC1,x,-25,0,5,0,13
Cc1ccc(NC(=S)NC(C)CCc2ccccc2)cc1C (stereo not given),-2,17,5,x,x,x
Cc1ccc(S(=O)(=O)Nc2ccc3c(c2)C(=O)N([C@H](C)CO)C[C@H](C)[C@H](CN(C)Cc2ccc(C(F)(F)F)cc2)OCCCC[C@@H](C)O3)cc1,x,26*,-2,4,-4,x
NC(=S)N/N=C/c1ccc(-c2cc(Cl)cc(Cl)c2)o1,-5,x,x,x,10,1
CO[C@H]1CN(C)C(=O)c2ccc(NS(=O)(=O)c3ccc(C)cc3)cc2OC[C@H](C)NC[C@@H]1C,x,8,12,-2,x,x
ClC(CCN1CCN(Cc2ccccc2)CC1)c1ccccc1 (stereo not given),-5,31*,3,1,x,x
COc1ccc(CN(C)C[C@@H]2Oc3ccc(NS(C)(=O)=O)cc3CC(=O)N([C@H](C)CO)C[C@H]2C)cc1,x,-4,1,-2,97*,15
CNC(=O)C[C@@H]1CC[C@@H]2[C@H](COC[C@@H](O)CN2Cc2ccncc2)O1,x,25*,-5,-1,6,-10
N#C[C@@H]1[C@H](c2ccc(-c3cccc(F)c3)cc2)[C@H](CO)N1C(=O)NC1CCCC1,x,-21,-4,8.6*,1,11
CCCN(C)C[C@@H]1Oc2cc(-c3cccnc3)ccc2S(=O)(=O)N([C@H](C)CO)C[C@@H]1C,x,u,5,-1,1,7
COc1cccc(S(=O)(=O)N2C[C@@H]3N[C@H](C2)C3c2ccc(-c3cccc(C)c3)cc2)c1 (stereo not given in full),x,3,10,12*!,x,x
